Results published in ChEMBL document CHEMBL4038329, “Side-Chain Modified Ergosterol and Stigmasterol Derivatives as Liver X Receptor Agonists” (J Med Chem, 2017).
Calls of active or inactive are those of the source. The rule behind the calls is not given here.

Legend:
Type in all cases: cell-based
[1] = target: T1, Oxysterols receptor LXR-alpha (Homo sapiens, UniProt Q13133); assay: Activation of GAL4 fused human LXR alpha expressed in HEK293 cells after 24 hrs by luciferase reporter gene assay
T1 sequence (Q13133 whole entry): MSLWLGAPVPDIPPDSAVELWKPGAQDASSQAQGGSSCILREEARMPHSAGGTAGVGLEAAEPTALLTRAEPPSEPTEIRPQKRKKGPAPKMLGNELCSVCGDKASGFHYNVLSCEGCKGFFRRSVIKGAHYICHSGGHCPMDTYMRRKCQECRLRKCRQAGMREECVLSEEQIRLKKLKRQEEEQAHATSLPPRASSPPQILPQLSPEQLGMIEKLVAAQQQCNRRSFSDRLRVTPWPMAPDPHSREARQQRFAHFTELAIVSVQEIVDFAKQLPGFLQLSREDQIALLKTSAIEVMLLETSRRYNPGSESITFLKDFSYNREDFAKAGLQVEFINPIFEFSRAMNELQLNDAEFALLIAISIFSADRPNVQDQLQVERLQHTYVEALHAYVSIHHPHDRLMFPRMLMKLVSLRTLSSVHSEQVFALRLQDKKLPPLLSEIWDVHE
How it was run: (§1)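 HEK293 cells (4x10⁴/well), grown in DMEM with 10% FBS at 37 °C under 5% CO₂, transiently co-transfected with pMH100X4-TK-luc, Renilla and the Gal4-LXR-α or Gal4-LXR-β plasmid. Dosing began 6 h after transfection and lasted 24 h, at 32, 16, 8, 4, 2 and 1 μM. Dual luciferase read-out. EC50 came from dose-response curves, averaged over three to five independent experiments, ± SD.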

[2] = Agonist activity at LXR in human U937 cells assessed as upregulation of SCD1 mRNA levels at 10 uM after 6 hrs by qPCR analysis relative to control; settings: human, 6 h, 10 µM
How it was run: (§2)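 U937 cells, 3x10⁶ in 10 ml RPMI with 10% FBS, differentiated with PMA 10 ng/ml for 72 h at 37 °C, then treated with ligand (10 μM) for 6 h. Total RNA was isolated with TRIZOL; 2 µg was reverse-transcribed for 1 h at 42 °C. Transcripts were measured by qPCR. Mean ± SD of three biological samples; ANOVA with Dunnett's test.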

[3] = Agonist activity at LXR in human HepG2 cells assessed as upregulation of FASN mRNA levels at 10 uM after 6 hrs by qPCR analysis
How it was run: (§3)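 HepG2 cells treated with ligand (10 μM). Total RNA was extracted with TRIZOL; 2 µg was reverse-transcribed (1 h, 42 °C). SREBP1c, FASN and SCD1 transcripts were measured by qPCR. Mean ± SD of three biological samples; ANOVA with Dunnett's test.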

[4] = Agonist activity at LXR in human U937 cells assessed as upregulation of SREBP1c mRNA levels at 10 uM after 6 hrs by qPCR analysis; how it was run: as §2
[5] = Agonist activity at LXR in human HepG2 cells assessed as upregulation of SREBP1c mRNA levels at 10 uM after 6 hrs by qPCR analysis; how it was run: as §3
[6] = Agonist activity at LXR in human HepG2 cells assessed as upregulation of SCD1 mRNA levels at 10 uM after 6 hrs by qPCR analysis; how it was run: as §3
[7] = Agonist activity at LXR in human U937 cells assessed as upregulation of FASN mRNA levels at 10 uM after 6 hrs by qPCR analysis; how it was run: as §2
[8] = target: T2, Oxysterols receptor LXR-beta (Homo sapiens, UniProt P55055); assay: Activation of GAL4 fused human LXR beta expressed in HEK293 cells after 24 hrs by luciferase reporter gene assay; how it was run: as §1
T2 sequence (P55055 whole entry): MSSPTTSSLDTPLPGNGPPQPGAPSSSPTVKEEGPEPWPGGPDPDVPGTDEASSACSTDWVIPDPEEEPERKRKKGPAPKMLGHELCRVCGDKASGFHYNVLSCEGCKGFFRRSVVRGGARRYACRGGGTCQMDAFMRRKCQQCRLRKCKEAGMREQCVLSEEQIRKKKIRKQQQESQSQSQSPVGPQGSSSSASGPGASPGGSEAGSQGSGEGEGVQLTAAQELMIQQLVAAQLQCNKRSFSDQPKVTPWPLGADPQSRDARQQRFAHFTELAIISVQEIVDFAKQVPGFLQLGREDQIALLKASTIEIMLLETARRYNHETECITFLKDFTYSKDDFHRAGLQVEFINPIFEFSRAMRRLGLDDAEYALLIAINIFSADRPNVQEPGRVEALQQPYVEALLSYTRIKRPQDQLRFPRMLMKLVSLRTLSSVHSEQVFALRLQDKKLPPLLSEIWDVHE

Homo sapiens = species: Homo sapiens; assay: Agonist activity at LXR in human U937 cells assessed as upregulation of ABCA1 mRNA levels at 10 uM after 6 hrs by qPCR analysis; how it was run: as §2

SMILES	EC50 [1]	Activity [2]	Activity [3]	Activity [4]	Activity [5]	Activity [6]	Activity [7]	EC50 [8]	Activity (Homo sapiens)
CC[C@H](C[C@H](O)[C@@H](C)[C@H]1CC[C@H]2[C@@H]3CC=C4C[C@@H](O)CC[C@]4(C)[C@H]3CC[C@]12C)C(C)C	Not Active	Not Active	Not Active	Not Active	Not Active	Not Active	Not Active	Not Active	–
CC(C)[C@@H](C)C[C@@H](O)[C@@H](C)[C@H]1CC[C@H]2C3=CC=C4C[C@@H](O)CC[C@]4(C)[C@H]3CC[C@]12C	Not Active	Not Active	Not Active	Not Active	Not Active	Not Active	Not Active	Not Active	Active
CC[C@@H](C(C)C)[C@@H](O)C[C@@H](C)[C@H]1CC[C@H]2[C@@H]3CC=C4C[C@@H](O)CC[C@]4(C)[C@H]3CC[C@]12C	Not Active	Not Active	Not Active	Not Active	Not Active	Not Active	Not Active	Not Active	Active
